# Measurements published in ChEMBL document CHEMBL1687714, “Genetic analysis of fenhexamid-resistant field isolates of the phytopathogenic fungus Botrytis cinerea” (Antimicrob Agents Chemother, 2008).
# Calls of active or inactive are those of the source. No cut-off for these calls is given here.
# Columns and labels:
# Format in all cases: functional, organism-based
# [1] = system: Botrytis cinerea; test: Antifungal activity against highly fenhexamid-resistant Botrytis cinerea 440b assessed as inhibition of germ tube elongation after 24 hrs
# [2] = system: Botrytis cinerea; test: Antifungal activity against moderately to slightly fenhexamid-resistant Botrytis cinerea 221 assessed as inhibition of germ tube elongation after 24 hrs; conditions: Botrytis cinerea, 221, 24 h
# [3] = system: Botrytis cinerea; test: Antifungal activity against highly fenhexamid-resistant Botrytis cinerea 05-AVB assessed as inhibition of mycelium growth measured over 5 days; conditions: 120 h
# [4] = system: Botrytis cinerea; test: Antifungal activity against highly fenhexamid-resistant Botrytis cinerea 264 assessed as inhibition of mycelium growth measured over 5 days; conditions: Botrytis cinerea, 264, 120 h
# [5] = system: Botrytis cinerea; test: Antifungal activity against highly fenhexamid-resistant Botrytis cinerea 506a assessed as inhibition of germ tube elongation after 24 hrs
# [6] = system: Botrytis cinerea; test: Antifungal activity against highly fenhexamid-resistant Botrytis cinerea 379a assessed as inhibition of mycelium growth measured over 5 days; conditions: 120 h
# [7] = system: Botrytis cinerea; test: Antifungal activity against highly fenhexamid-resistant Botrytis cinerea 05-190 assessed as inhibition of germ tube elongation after 24 hrs; conditions: 05-190, 24 h
# [8] = system: Botrytis cinerea; test: Antifungal activity against highly fenhexamid-resistant Botrytis cinerea 533 assessed as inhibition of germ tube elongation after 24 hrs; conditions: Botrytis cinerea, 533, 24 h
# [9] = system: Botrytis cinerea; test: Antifungal activity against highly fenhexamid-resistant Botrytis cinerea 520a assessed as inhibition of mycelium growth measured over 5 days; conditions: 120 h
# [10] = system: Botrytis cinerea; test: Antifungal activity against highly fenhexamid-resistant Botrytis cinerea 520b assessed as inhibition of germ tube elongation after 24 hrs
# [11] = system: Botrytis cinerea; test: Antifungal activity against highly fenhexamid-resistant Botrytis cinerea 379b assessed as inhibition of mycelium growth measured over 5 days; conditions: 120 h
# [12] = system: Botrytis cinerea; test: Antifungal activity against highly fenhexamid-resistant Botrytis cinerea 214 assessed as inhibition of mycelium growth measured over 5 days; conditions: Botrytis cinerea, 214, 120 h
# [13] = system: Botrytis cinerea; test: Antifungal activity against highly fenhexamid-resistant Botrytis cinerea 179 assessed as inhibition of mycelium growth measured over 5 days; conditions: Botrytis cinerea, 179, 120 h
# [14] = system: Botrytis cinerea; test: Antifungal activity against moderately to slightly fenhexamid-resistant Botrytis cinerea 202 assessed as inhibition of mycelium growth measured over 5 days; conditions: Botrytis cinerea, 202, 120 h
# [15] = system: Botrytis cinerea; test: Antifungal activity against highly fenhexamid-resistant Botrytis cinerea 118 assessed as inhibition of mycelium growth measured over 5 days; conditions: Botrytis cinerea, 118, 120 h
# [16] = system: Botrytis cinerea; test: Antifungal activity against HydR3 deficient Botrytis cinerea 453 harboring TELerg N369D mutant at 5 ug/ml relative to wild-type
# Method in brief: (§1)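 In the dominance test, the recipient strains 453b and 286 were transformed with different erg27 alleles. Spores of the transformants were grown on YSS medium containing fenhexamid at different concentrations and 50 µg ml–1 hygromycin B. Parental strains were grown without hygromycin. Growth was scored after 7 days at 21°C.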
# [17] = system: Botrytis cinerea; test: Antifungal activity against fenhexamid-senistive Botrytis cinerea SAS405 assessed as inhibition of mycelium growth measured over 5 days; conditions: SAS405, 120 h
# [18] = system: Botrytis cinerea; test: Antifungal activity against highly fenhexamid-resistant Botrytis cinerea MK3-1 assessed as inhibition of germ tube elongation after 24 hrs; conditions: MK3-1, 24 h
# [19] = system: Botrytis cinerea; test: Antifungal activity against highly fenhexamid-resistant Botrytis cinerea 520b assessed as inhibition of mycelium growth measured over 5 days; conditions: 120 h
# [20] = system: Botrytis cinerea; test: Antifungal activity against highly fenhexamid-resistant Botrytis cinerea 05-221 assessed as inhibition of mycelium growth measured over 5 days; conditions: 05-221, 120 h
# [21] = system: Botrytis cinerea; test: Antifungal activity against moderately to slightly fenhexamid-resistant Botrytis cinerea 05-1.27 assessed as inhibition of germ tube elongation after 24 hrs; conditions: 05-1.27, 24 h
# [22] = system: Botrytis cinerea; test: Antifungal activity against highly fenhexamid-resistant Botrytis cinerea 312 assessed as inhibition of mycelium growth measured over 5 days; conditions: Botrytis cinerea, 312, 120 h
# [23] = system: Botrytis cinerea; test: Antifungal activity against highly fenhexamid-resistant Botrytis cinerea 223b assessed as inhibition of mycelium growth measured over 5 days; conditions: 120 h
# [24] = system: Botrytis cinerea; test: Antifungal activity against moderately to slightly fenhexamid-resistant Botrytis cinerea 453b assessed as inhibition of mycelium growth measured over 5 days; conditions: 120 h
# [25] = system: Botrytis cinerea; test: Antifungal activity against moderately to slightly fenhexamid-resistant Botrytis cinerea 453a assessed as inhibition of germ tube elongation after 24 hrs
# [26] = system: Botrytis cinerea; test: Antifungal activity against highly fenhexamid-resistant Botrytis cinerea 506a assessed as inhibition of mycelium growth measured over 5 days; conditions: 120 h
# [27] = system: Botrytis cinerea; test: Antifungal activity against moderately to slightly fenhexamid-resistant Botrytis cinerea 221 assessed as inhibition of mycelium growth measured over 5 days; conditions: Botrytis cinerea, 221, 120 h
# [28] = system: Botrytis cinerea; test: Antifungal activity against moderately to slightly fenhexamid-resistant Botrytis cinerea 452 assessed as inhibition of mycelium growth measured over 5 days; conditions: Botrytis cinerea, 452, 120 h
# [29] = system: Botrytis cinerea; test: Antifungal activity against highly fenhexamid-resistant Botrytis cinerea 05-PV Reims assessed as inhibition of mycelium growth measured over 5 days; conditions: 120 h
# [30] = system: Botrytis cinerea; test: Antifungal activity against highly fenhexamid-resistant Botrytis cinerea 118 assessed as inhibition of germ tube elongation after 24 hrs; conditions: Botrytis cinerea, 118, 24 h
# [31] = system: Botrytis cinerea; test: Antifungal activity against Botrytis cinerea 1837 expressing erg27 HydR3+ alleles assessed as appearance of dense mycelium up to 20 ug/ml
# Method in brief: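 Spores of parental strains were spread on YSS (synthetic complete) medium containing fenhexamid at several concentrations, without hygromycin B. Growth was scored after 7 days at 21°C.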
# [32] = system: Botrytis cinerea; test: Antifungal activity against fenhexamid-senistive Botrytis cinerea SAS56 assessed as inhibition of germ tube elongation after 24 hrs; conditions: SAS56, 24 h
# [33] = system: Botrytis cinerea; test: Antifungal activity against moderately to slightly fenhexamid-resistant Botrytis cinerea 454 assessed as inhibition of mycelium growth measured over 5 days; conditions: Botrytis cinerea, 454, 120 h
# [34] = system: Botrytis cinerea; test: Antifungal activity against highly fenhexamid-resistant Botrytis cinerea 1837 assessed as inhibition of germ tube elongation after 24 hrs; conditions: Botrytis cinerea, 1837, 24 h
# [35] = system: Botrytis cinerea; test: Antifungal activity against highly fenhexamid-resistant Botrytis cinerea 05-190 assessed as inhibition of mycelium growth measured over 5 days; conditions: 05-190, 120 h
# [36] = system: Botrytis cinerea; test: Antifungal activity against highly fenhexamid-resistant Botrytis cinerea 05-PV Reims assessed as inhibition of germ tube elongation after 24 hrs
# [37] = system: Botrytis cinerea; test: Antifungal activity against highly fenhexamid-resistant Botrytis cinerea 440a assessed as inhibition of mycelium growth measured over 5 days; conditions: 120 h
# [38] = system: Botrytis cinerea; test: Antifungal activity against moderately to slightly fenhexamid-resistant Botrytis cinerea 453a assessed as inhibition of mycelium growth measured over 5 days; conditions: 120 h
# [39] = system: Botrytis cinerea; test: Antifungal activity against highly fenhexamid-resistant Botrytis cinerea MK3-36 assessed as inhibition of germ tube elongation after 24 hrs; conditions: MK3-36, 24 h
# [40] = system: Botrytis cinerea; test: Antifungal activity against fenhexamid-senistive Botrytis cinerea SAS56 assessed as inhibition of mycelium growth measured over 5 days; conditions: SAS56, 120 h
# [41] = system: Botrytis cinerea; test: Antifungal activity against fenhexamid-senistive Botrytis cinerea SAS405 assessed as inhibition of germ tube elongation after 24 hrs; conditions: SAS405, 24 h
# [42] = system: Botrytis cinerea; test: Antifungal activity against moderately to slightly fenhexamid-resistant Botrytis cinerea 05-1.27 assessed as inhibition of mycelium growth measured over 5 days; conditions: 05-1.27, 120 h
# [43] = system: Botrytis cinerea; test: Antifungal activity against Botrytis cinerea 286 harboring TELerg S336C mutant at 2 ug/ml relative to wild-type; method in brief: as §1
smiles,measurement,setting,value
CC1(C(=O)Nc2ccc(O)c(Cl)c2Cl)CCCCC1 [FENHEXAMID],EC50,[1],> 10 µg/mL
same,EC50,[2],0.5 µg/mL
same,EC50,[3],5 µg/mL
same,EC50,[4],> 10 µg/mL
same,EC50,[5],> 10 µg/mL
same,EC50,[6],> 10 µg/mL
same,EC50,[7],> 10 µg/mL
same,EC50,[8],> 10 µg/mL
same,EC50,[9],3 µg/mL
same,EC50,[10],8 µg/mL
same,EC50,[11],> 10 µg/mL
same,EC50,[12],> 10 µg/mL
same,EC50,[13],> 10 µg/mL
same,EC50,[14],< 0.3 µg/mL
same,EC50,[15],> 10 µg/mL
same,Activity,[16],inactive
same,EC50,[17],< 0.1 µg/mL
same,EC50,[18],> 5 µg/mL
same,EC50,[19],3 µg/mL
same,EC50,[20],7 µg/mL
same,EC50,[21],2.5 µg/mL
same,EC50,[22],> 10 µg/mL
same,EC50,[23],> 10 µg/mL
same,EC50,[24],1.5 µg/mL
same,EC50,[25],3 µg/mL
same,EC50,[26],> 10 µg/mL
same,EC50,[27],0.2 µg/mL
same,EC50,[28],1.5 µg/mL
same,EC50,[29],> 10 µg/mL
same,EC50,[30],> 10 µg/mL
same,Activity,[31],inactive
same,EC50,[32],< 0.1 µg/mL
same,EC50,[33],< 0.3 µg/mL
same,EC50,[34],> 10 µg/mL
same,EC50,[35],> 10 µg/mL
same,EC50,[36],> 10 µg/mL
same,EC50,[37],> 10 µg/mL
same,EC50,[38],2 µg/mL
same,EC50,[39],> 5 µg/mL
same,EC50,[40],< 0.1 µg/mL
same,EC50,[41],< 0.1 µg/mL
same,EC50,[42],0.2 µg/mL
same,Activity,[43],inactive
